Structures can show the parent of a compound that is named as a salt. Activity calls are given as the source filed them. The calls are words filed in the database; no cut-off is given here.
Experiments:
BGC-823 [1] = assay: Cytotoxicity against human BGC823 cells assessed as inhibition of growth incubated for 72 hrs by MTT assay; format: functional, cell-based; details: BGC-823, 72 h
Method in brief: (§1)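 Cells grown in RPMI-1640 or DMEM with 10% heat-inactivated FBS. Exposed to six concentrations (100, 33, 10, 3.3, 1.0, 0.33 μM) for 72 h at 37 °C. MTT (5 mg/mL, 10 μL) added for 4 h, then medium removed and DMSO added, absorbance read at 570 nm. IC50 is the concentration giving 50% lower absorbance than control. Mean ± SD of three independent experiments; adriamycin positive control.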

NCI-H460 [2] = assay: Cytotoxicity against human NCI-H460 cells assessed as inhibition of growth incubated for 72 hrs by MTT assay; format: functional, cell-based; details: NCI-H460, 72 h; method in brief: as §1
HCT-116 [3] = assay: Cytotoxicity against human HCT116 cells assessed as inhibition of growth incubated for 72 hrs by MTT assay; format: functional, cell-based; details: HCT-116, 72 h; method in brief: as §1
SMMC-7721 [4] = assay: Cytotoxicity against human SMMC7721 cells assessed as inhibition of growth incubated for 72 hrs by MTT assay; format: functional, cell-based; details: SMMC-7721, 72 h; method in brief: as §1
HeLa [5] = assay: Cytotoxicity against human HeLa cells assessed as inhibition of growth incubated for 72 hrs by MTT assay; format: functional, cell-based; method in brief: as §1
SMMC-7721 [6] = assay: Cytotoxicity against human SMMC7721 cells assessed as inhibition of growth at 0.6 to 5.5 uM incubated for 24 hrs by MTT assay; format: functional, cell-based
Method in brief: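 SMMC7721 viability measured by MTT after exposure to 0, 0.61, 1.83, 5.49 or 16.5 μM for 0, 24, 48 and 72 h. Vehicle-treated cells served as control. Mean ± SD, n = 3.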

SMMC-7721 [7] = assay: Inhibition of cell adhesion of human SMMC7721 cells at 0.61 to 5.49 uM incubated for 1 hr by matrigel based assay; format: functional
Method in brief: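 Wells coated overnight with Matrigel in 0.5% serum-free RPMI-1640, blocked with 2% BSA for 30 min and washed with PBS. SMMC7721 cells (2 × 10^4/well) added with 0.61, 1.83 or 5.49 μM and left to adhere for 1 h. Medium removed, 0.2% crystal violet applied for 10 min, dye dissolved in DMSO, OD read at 540 nm. Mean ± SD, n = 3.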

SMMC-7721 [8] = assay: Inhibition of cell migration of human SMMC7721 cells incubated for 24 hrs by H and E staining based transwell chamber assay; format: functional
Method in brief: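 Transwell migration: 4 × 10^5 SMMC7721 cells in RPMI-1640 with 0.1% FBS plus 0.61, 1.83 or 5.49 μM placed in upper chamber; lower chamber held RPMI-1640 with 10% FBS. Cells on the lower membrane surface fixed in paraformaldehyde for 30 min and stained with H&E for 5 min. Methods give 6 h, legend gives 24 h. Vehicle control; mean ± SD, n = 3.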

[9] = molecular target: 72 kDa type IV collagenase (Homo sapiens) (UniProt P08253); assay: Inhibition of MMP2 activity in human SMMC7721 cells incubated for 24 hrs by gelatin zymography; format: cell-based
Sequence of 72 kDa type IV collagenase (Homo sapiens) (P08253 110-660 limits assumed): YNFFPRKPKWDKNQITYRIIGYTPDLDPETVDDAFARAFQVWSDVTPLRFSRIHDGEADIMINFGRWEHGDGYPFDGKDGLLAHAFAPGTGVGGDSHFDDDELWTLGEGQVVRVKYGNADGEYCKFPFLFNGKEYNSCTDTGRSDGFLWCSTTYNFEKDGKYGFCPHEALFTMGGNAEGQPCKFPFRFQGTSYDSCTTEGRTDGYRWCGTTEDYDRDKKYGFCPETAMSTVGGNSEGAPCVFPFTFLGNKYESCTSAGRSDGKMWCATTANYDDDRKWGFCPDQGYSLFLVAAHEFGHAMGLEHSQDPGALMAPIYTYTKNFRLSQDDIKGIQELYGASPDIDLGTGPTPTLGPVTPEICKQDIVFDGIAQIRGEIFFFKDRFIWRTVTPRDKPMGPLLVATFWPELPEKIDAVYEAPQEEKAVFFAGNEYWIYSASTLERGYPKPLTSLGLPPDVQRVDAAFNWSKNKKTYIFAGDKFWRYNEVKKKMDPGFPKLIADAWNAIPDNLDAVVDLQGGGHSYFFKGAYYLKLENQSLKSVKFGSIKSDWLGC
Method in brief: (§2)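 SMMC7721 cells (2 × 10^5/well) treated with 0.61, 1.83 or 5.49 μM for 24 h. Culture supernatants run on 10% SDS-PAGE containing 0.1% gelatin. Gels washed in 2.5% Triton X-100 (three 1-h washes), then incubated 36 h at 37 °C in 50 mM Tris-HCl, 10 mM CaCl2, 1 μM ZnCl2, 0.2 M NaCl, pH 7.6. Coomassie R250 stain; bands at 72 kDa (MMP-2) and 92 kDa (MMP-9) quantified by densitometry. Mean ± SD, n = 3.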

[10] = molecular target: Matrix metalloproteinase-9 (Homo sapiens) (UniProt P14780); assay: Inhibition of MMP9 activity in human SMMC7721 cells incubated for 24 hrs by gelatin zymography; format: cell-based; method in brief: as §2
Sequence of Matrix metalloproteinase-9 (Homo sapiens) (P14780 whole entry): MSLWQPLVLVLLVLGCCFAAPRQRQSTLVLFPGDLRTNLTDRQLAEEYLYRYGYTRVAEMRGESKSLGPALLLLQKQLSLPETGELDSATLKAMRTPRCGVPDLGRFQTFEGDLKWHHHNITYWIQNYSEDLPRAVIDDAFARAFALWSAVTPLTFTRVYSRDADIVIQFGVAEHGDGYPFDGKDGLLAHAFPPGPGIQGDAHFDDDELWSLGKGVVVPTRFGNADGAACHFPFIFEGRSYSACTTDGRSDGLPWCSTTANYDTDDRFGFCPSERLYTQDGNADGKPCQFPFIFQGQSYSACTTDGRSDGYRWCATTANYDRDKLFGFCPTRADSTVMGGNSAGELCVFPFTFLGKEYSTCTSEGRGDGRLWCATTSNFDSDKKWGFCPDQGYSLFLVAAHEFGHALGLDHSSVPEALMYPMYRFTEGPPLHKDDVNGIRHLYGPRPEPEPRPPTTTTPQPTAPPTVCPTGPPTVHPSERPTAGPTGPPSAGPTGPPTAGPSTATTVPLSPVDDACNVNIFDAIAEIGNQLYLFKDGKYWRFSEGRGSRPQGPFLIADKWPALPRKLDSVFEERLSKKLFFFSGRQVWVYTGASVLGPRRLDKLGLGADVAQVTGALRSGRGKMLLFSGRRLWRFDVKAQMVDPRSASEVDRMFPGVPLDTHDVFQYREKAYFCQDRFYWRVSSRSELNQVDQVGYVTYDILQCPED

SMMC-7721 [11] = assay: Inhibition of MMP2 protein expression in human SMMC7721 cells at […] to 5.49 uM incubated for 24 hrs by Western blot analysis; format: functional, cell-based
Method in brief: (§3)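 SMMC7721 cells (5 × 10^5/well) treated with 0.61, 1.83 or 5.49 μM for 24 h, then lysed in RIPA buffer with protease inhibitors for 40 min on ice. Protein (60 μg) resolved on 10% SDS-PAGE and transferred to PVDF. Probed with MMP-2 or MMP-9 primary antibody and peroxidase-conjugated secondary, detected by chemiluminescence, normalized to GAPDH.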

SMMC-7721 [12] = assay: Inhibition of MMP9 protein expression in human SMMC7721 cells at […] to 5.49 uM incubated for 24 hrs by Western blot analysis; format: functional, cell-based; method in brief: as §3
SMMC-7721 [13] = assay: Inhibition of MMP2 gene expression in human SMMC7721 cells at […] to 5.49 uM incubated for 24 hrs by real-time PCR analysis; format: functional, cell-based
Method in brief: (§4)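 SMMC7721 cells (5 × 10^5/well) treated with 0.61, 1.83 or 5.49 μM for 24 h. Total RNA analysed by SYBR Green qPCR using MMP-2 and MMP-9 specific primers. Cycling: 95 °C for 10 min, then 44 cycles of 95 °C 10 s, 60 °C 20 s, 72 °C 20 s. GAPDH internal control.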

SMMC-7721 [14] = assay: Inhibition of MMP9 gene expression in human SMMC7721 cells at […] to 5.49 uM incubated for 24 hrs by real-time PCR analysis; format: functional, cell-based; method in brief: as §4
BGC-823 [15] = assay: Cytotoxicity against human BGC823 cells assessed as inhibition of growth at 200 uM incubated for 72 hrs by MTT assay; format: functional; details: for inhibition at 200 µM: BGC-823, 72 h
NCI-H460 [16] = assay: Cytotoxicity against human NCI-H460 cells assessed as inhibition of growth at 200 uM incubated for 72 hrs by MTT assay; format: functional; details: for inhibition at 200 µM: NCI-H460, 72 h
HCT-116 [17] = assay: Cytotoxicity against human HCT116 cells assessed as inhibition of growth at 200 uM incubated for 72 hrs by MTT assay; format: functional; details: for inhibition at 200 µM: HCT-116, 72 h
HeLa [18] = assay: Cytotoxicity against human HeLa cells assessed as inhibition of growth at 200 uM incubated for 72 hrs by MTT assay; format: functional
SMMC-7721 [19] = assay: Cytotoxicity against human SMMC7721 cells assessed as inhibition of growth at 200 uM incubated for 72 hrs by MTT assay; format: functional; details: for inhibition at 200 µM: SMMC-7721, 72 h

SMILES	IC50 (BGC-823 [1]) [µM]	IC50 (NCI-H460 [2]) [µM]	IC50 (HCT-116 [3]) [µM]	IC50 (SMMC-7721 [4]) [µM]	IC50 (HeLa [5]) [µM]	inhibition at 200 µM (BGC-823 [15]) [%]	inhibition at 200 µM (NCI-H460 [16]) [%]	inhibition at 200 µM (HCT-116 [17]) [%]	inhibition at 200 µM (HeLa [18]) [%]	inhibition at 200 µM (SMMC-7721 [19]) [%]	further results
COc1cccc2c1C(=O)c1c(O)c3c(c(O)c1C2=O)C[C@@](O)(C(=O)CO)C[C@@H]3O[C@H]1C[C@H](N)[C@H](O)[C@H](C)O1 [DOXORUBICIN HYDROCHLORIDE]	1.5	1	1.4	2.2							
CCCC(=O)[C@@H](C)[C@H]1O[C@@](O)([C@H](C)C(=O)OC[C@H](C)[C@H]2CC[C@]3(C)C[C@@H]4[C@H](CO)C[C@@H](O)[C@H]4[C@@](C)(O)C/C=C/23)[C@H](C)C[C@H]1C	10.5	3.5	5.8	9.6	7.6						Activity (SMMC-7721 [6]): inactive; inhibition (SMMC-7721 [7]): Active; inhibition (SMMC-7721 [8]): Dose-dependent effect; inhibition [9]: Dose-dependent effect; inhibition [10]: Dose-dependent effect; inhibition (SMMC-7721 [11]): Active; inhibition (SMMC-7721 [12]): Active; inhibition (SMMC-7721 [13]): Dose-dependent effect; inhibition (SMMC-7721 [14]): Dose-dependent effect
CC(C)[C@H]1C[C@@H](O)[C@]2(C)C[C@@H]3[C@H](CO)C[C@@H](O)[C@H]3[C@@](C)(O)C/C=C/12	> 100	> 100	> 100	> 100	> 100	50	50	50	50	50	
CC(C)[C@@]1(O)CC[C@]2(C)C[C@@H]3[C@H](CO)C[C@@H](O)[C@H]3[C@@](C)(O)C/C=C\21	> 100	> 100	> 100	> 100	> 100						inhibition (BGC-823 [15]): inactive; inhibition (NCI-H460 [16]): inactive; inhibition (HCT-116 [17]): inactive; inhibition (HeLa [18]): inactive; inhibition (SMMC-7721 [19]): inactive
CCC(=O)[C@@H](C)[C@H]1O[C@@](O)([C@H](C)C(=O)OC[C@H](C)[C@H]2CC[C@]3(C)C[C@@H]4[C@H](CO)C[C@@H](O)[C@H]4[C@@](C)(O)C/C=C/23)[C@H](C)C[C@H]1C	7	4.1	6.7	8.9	6.7						
CC(C)[C@H]1C[C@H](O)[C@]2(C)C[C@@H]3[C@H](CO)C[C@@H](O)[C@H]3[C@@](C)(O)C/C=C/12	> 100	> 100	> 100	> 100	> 100	50	50	50	50	50	
CC(C)[C@H]1CC[C@]2(C)C[C@@H]3[C@H](CO)C[C@@H](O)[C@H]3[C@@](C)(O)C/C=C/12	> 100	> 100	> 100	> 100	> 100	90	90	90	90	90	
CCC(=O)[C@@H](C)[C@H]1O[C@@](O)([C@@H](C)C(=O)OC[C@H](C)[C@H]2CC[C@]3(C)C[C@@H]4[C@H](CO)C[C@@H](O)[C@H]4[C@@](C)(O)C/C=C/23)[C@H](C)C[C@H]1C	9.5	6.1	8	14.1	9.3						
